Measurements from ChEMBL document CHEMBL1250427, “Synthesis and biodistribution of [11C]A-836339, a new potential radioligand for PET imaging of cannabinoid type 2 receptors (CB2)” (Bioorg Med Chem, 2010).

Experiments:
[1] = target: Cannabinoid receptor 2 (Homo sapiens, UniProt P34972); experiment: Agonist activity at CB2 receptor; format: functional
[2] = system: Cortex; experiment: Drug uptake in LPS-stimulated CD1 mouse cortex at 5 to 7 mBq, iv administered 5 days post LPS challenge; format: ADME, organism-based; conditions: in vivo, 120 h
Method in brief: (§1)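 Male CD1 mice given LPS (strain O111:B4, 5 mg/kg in saline, i.p.) 5 days before study. [11C]radioligand ([…], ~150 GBq/μmol, 0.2 mL saline) injected into the tail vein. Mice killed at 60 min and brain regions dissected and γ-counted. Uptake given as %ID/g tissue and as blood-normalized %ID/g tissue × body weight (kg). Mean ± SD, n=3.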

[3] = system: Intestine; experiment: Drug uptake in CD1 mouse intestine at 5 to 7 mBq, iv; format: ADME, organism-based; conditions: in vivo
Method in brief: (§2)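 Male CD-1 mice (23-28 g). [11C]radioligand given into a lateral tail vein at […], specific radioactivity ~150 GBq/μmol, in 0.2 mL saline. Mice killed by cervical dislocation at several times after injection. Organs and brain regions dissected on ice, weighed and γ-counted against injectate standards. Uptake given as %ID/g tissue, mean ± SD, n=3.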

[4] = system: Kidney; experiment: Drug uptake in CD1 mouse kidney at 5 to 7 mBq, iv; format: ADME, organism-based; conditions: in vivo; method in brief: as §2
[5] = system: Brain; experiment: Drug uptake in CD1 mouse brain at 5 to 7 mBq, iv in presence of AM630; format: ADME, organism-based; conditions: in vivo
Method in brief: (§3)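 Blocking study in male CD1 mice, either controls or LPS-treated (5 mg/kg LPS O111:B4 i.p., 5 days earlier). AM630 (3 mg/kg) or GW405833 (2 mg/kg) was given s.c. in 0.1 mL DMSO; vehicle controls received DMSO alone. [11C]radioligand ([…], ~150 GBq/μmol) was injected i.v. 30 min later. Tissues harvested at 60 min and γ-counted. Mean ± SD, n=3.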

[6] = Drug uptake in CD1 mouse brainstem at 5 to 7 mBq, iv after 60 mins; format: ADME, organism-based; conditions: in vivo, 1 h; method in brief: as §2
[7] = system: Hippocampus; experiment: Drug uptake in CD1 mouse hippocampus at 5 to 7 mBq, iv after 60 mins; format: ADME, organism-based; conditions: in vivo, 1 h; method in brief: as §2
[8] = system: Cerebellum; experiment: Drug uptake in APPswe/PS1dE9 mouse cerebellum at 5 to 7 mBq, iv; format: ADME, organism-based; conditions: in vivo
Method in brief: (§4)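 Female APPswe/PS1dE9 bigenic mice (line 85, C57Bl/6J background), 18 months old. [11C]radioligand given into a lateral tail vein at […], specific radioactivity ~150 GBq/μmol, in 0.2 mL saline. Mice killed by cervical dislocation at 60 min. Brain regions dissected on ice, weighed and γ-counted against injectate standards. Uptake expressed as blood-normalized %ID/g tissue × body weight (kg).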

[9] = system: Spleen; experiment: Drug uptake in CD1 mouse spleen at 5 to 7 mBq, iv; format: ADME, organism-based; conditions: in vivo; method in brief: as §2
[10] = system: Hippocampus; experiment: Drug uptake in LPS-stimulated CD1 mouse hippocampus at 5 to 7 mBq, iv in presence of AM630; format: ADME, organism-based; conditions: in vivo; method in brief: as §3
[11] = system: Cerebellum; experiment: Drug uptake in LPS-stimulated CD1 mouse cerebellum at 5 to 7 mBq, iv administered 5 days post LPS challenge; format: ADME, organism-based; conditions: in vivo, 120 h; method in brief: as §1
[12] = system: Cerebellum; experiment: Drug uptake in CD1 mouse cerebellum at 5 to 7 mBq, iv after 60 mins; format: ADME, organism-based; conditions: in vivo, 1 h; method in brief: as §2
[13] = Drug uptake in APPswe/PS1dE9 mouse brainstem at 5 to 7 mBq, iv; format: ADME, tissue-based; conditions: in vivo; method in brief: as §4
[14] = Drug uptake in LPS-stimulated CD1 mouse brainstem at 5 to 7 mBq, iv in presence of AM630; format: ADME, organism-based; conditions: in vivo; method in brief: as §3
[15] = system: Cortex; experiment: Drug uptake in APPswe/PS1dE9 mouse cortex at 5 to 7 mBq, iv; format: ADME, organism-based; conditions: in vivo; method in brief: as §4
[16] = system: Brain; experiment: Drug uptake in LPS-stimulated CD1 mouse brain at 5 to 7 mBq, iv in presence of AM630; format: ADME, organism-based; conditions: in vivo; method in brief: as §3
[17] = system: Brain; experiment: Drug uptake in LPS-stimulated CD1 mouse brain at 5 to 7 mBq, iv administered 5 days post LPS challenge; format: ADME, organism-based; conditions: in vivo, 120 h; method in brief: as §1
[18] = system: Cortex; experiment: Drug uptake in LPS-stimulated CD1 mouse cortex at 5 to 7 mBq, iv in presence of AM630; format: ADME, organism-based; conditions: in vivo; method in brief: as §3
[19] = system: Heart; experiment: Drug uptake in CD1 mouse heart at 5 to 7 mBq, iv; format: ADME, organism-based; conditions: in vivo; method in brief: as §2
[20] = system: Brain; experiment: Drug uptake in CD1 mouse brain at 5 to 7 mBq, iv after 3 mins; format: ADME, organism-based; conditions: in vivo, 0.05 h
Method in brief: (§5)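 Dynamic small-animal PET of an LPS-5-day-treated and a control CD1 mouse. Both were injected simultaneously via the tail vein with [11C]radioligand (~3000 mCi/μmol) and imaged for 90 min in 28 frames. Images reconstructed by 2D OSEM after scatter subtraction. Whole-brain ROIs drawn on mean images gave time-SUV curves.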

[21] = Ratio of drug uptake in brain to blood in LPS-stimulated CD1 mouse at 5 to 7 mBq, iv; format: ADME, tissue-based; method in brief: as §1
[22] = system: Hippocampus; experiment: Drug uptake in LPS-stimulated CD1 mouse hippocampus at 5 to 7 mBq, iv administered 5 days post LPS challenge; format: ADME, organism-based; conditions: in vivo, 120 h; method in brief: as §1
[23] = system: Brain; experiment: Drug uptake in CD1 mouse brain at 5 to 7 mBq, iv; format: ADME, organism-based; conditions: in vivo; method in brief: as §2
[24] = system: Cerebellum; experiment: Drug uptake in LPS-stimulated CD1 mouse cerebellum at 5 to 7 mBq, iv in presence of AM630; format: ADME, organism-based; conditions: in vivo; method in brief: as §3
[25] = system: Brain; experiment: Drug uptake in APPswe/PS1dE9 mouse brain at 5 to 7 mBq, iv; format: ADME, organism-based; conditions: in vivo; method in brief: as §4
[26] = system: Brain; experiment: Drug uptake in LPS-stimulated CD1 mouse brain at 5 to 7 mBq, iv administered 5 days post LPS challenge measured after 3 mins; format: ADME, organism-based; conditions: in vivo, 0.05 h; method in brief: as §5
[27] = system: Spleen; experiment: Drug uptake in CD1 mouse spleen at 5 to 7 mBq, iv after 60 mins in presence of AM630; format: ADME, organism-based; conditions: in vivo, 1 h; method in brief: as §3
[28] = Drug uptake in LPS-stimulated CD1 mouse brainstem at 5 to 7 mBq, iv administered 5 days post LPS challenge; format: ADME, organism-based; conditions: read-out: Drug uptake; method in brief: as §1
[29] = system: Liver; experiment: Drug uptake in CD1 mouse liver at 5 to 7 mBq, iv; format: ADME, organism-based; conditions: in vivo; method in brief: as §2
[30] = system: Brain; experiment: Drug uptake in CD1 mouse brain at 5 to 7 mBq, iv in presence of GW-405833; format: ADME, organism-based; conditions: in vivo; method in brief: as §3
[31] = system: Cortex; experiment: Drug uptake in CD1 mouse cortex at 5 to 7 mBq, iv after 60 mins; format: ADME, organism-based; conditions: in vivo, 1 h; method in brief: as §2

Cannabinoid receptor 2, sequence (P34972 whole entry): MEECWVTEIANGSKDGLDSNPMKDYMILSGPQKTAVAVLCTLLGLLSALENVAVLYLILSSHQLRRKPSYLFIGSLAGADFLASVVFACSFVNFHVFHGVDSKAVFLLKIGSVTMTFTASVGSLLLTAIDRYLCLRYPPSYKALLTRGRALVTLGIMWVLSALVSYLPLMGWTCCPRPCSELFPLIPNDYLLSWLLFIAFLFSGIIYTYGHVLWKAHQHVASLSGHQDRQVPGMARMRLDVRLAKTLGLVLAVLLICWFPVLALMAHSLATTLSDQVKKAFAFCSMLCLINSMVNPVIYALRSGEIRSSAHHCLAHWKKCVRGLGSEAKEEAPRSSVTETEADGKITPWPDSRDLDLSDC

Work on `Cc1s/c(=N\C(=O)C2C(C)(C)C2(C)C)n(CCO[11CH3])c1C` yielded a Ki [1] of 0.7 nM, a Drug uptake [2] of 1.7 % ID/g and a Drug uptake [3] of 1.5 % ID/g. For the same compound, the Drug uptake [4] was 2.2 % ID/g, the Drug uptake [5] was “Not Active” and the Drug uptake [6] was 0.3 % ID/g. The Drug uptake [7] was 0.3 % ID/g, the Drug uptake [8] was “Not Active” and the Drug uptake [9] was 1.3 % ID/g. The Drug uptake [10] was “Not Active”, the Drug uptake [11] was 1.8 % ID/g and the Drug uptake [12] was 0.3 % ID/g. For the same compound, the Drug uptake [13] was “Not Active”, the Drug uptake [14] was “Not Active” and the Drug uptake [15] was “Not Active”. The Drug uptake [16] was “Not Active”, the Drug uptake [17] was 1.5 % ID/g and the Drug uptake [18] was “Not Active”. For the same compound, the Drug uptake [19] was 0.7 % ID/g, the SUV [20] was 0.5 and the Kp [21] was 3.3. The Drug uptake [22] was 1.9 % ID/g, the Drug uptake [23] was 0.3 % ID/g and the Drug uptake [24] was “Not Active”. The Drug uptake [25] was “Not Active”, the SUV [26] was 2.3 and the Drug uptake [27] was “Not Active”. The tissue uptake at 120 h [28] was 2.1 %ID/g, the Drug uptake [29] was 4.9 % ID/g and the Drug uptake [30] was “Not Active”. For the same compound, the Drug uptake [31] was 0.3 % ID/g.
